Data on three compounds can be found in ChEMBL document CHEMBL1955854, “New retinoid derivatives as back-ups of Adarotene” (Bioorg Med Chem, 2012).

For data set [1], the system named is NCI-H460. In words: Antiproliferative activity against human NCI-H460 cells incubated for 24 hrs drug exposure measured after 48 hrs of recovery by sulforhodamine B assay. It is filed as functional, cell-based.
Data set [2] is described as follows: Chemical stability in aqueous buffer containing 5% DMSO and 5% tween 80 at pH 1.2 assessed as compound recovery in anoxic conditions after 12 hrs by UPLC analysis. Particulars: pH 1.2, 12 h. In kind it is physicochemical. In a few lines: (§1)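 Stability at 37 °C in aqueous buffer with 5% DMSO and 5% Tween 80 at pH 1.2, 6.8 or 7.4; percent recovery by HPLC/UPLC on BEH C18 column, water+0.1% TFA/acetonitrile gradient from 40% to 95% acetonitrile over 8 min, room temperature.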

Data set [3] in a line: Chemical stability in aqueous buffer containing 5% DMSO and 5% tween 80 at pH 6.8 assessed as compound recovery in anoxic conditions after 24 hrs by UPLC analysis. Particulars: read-out: Stability. It is filed as physicochemical. In a few lines:
as §1

Data set [4] in a line: Chemical stability in aqueous buffer containing 5% DMSO and 5% tween 80 at pH 7.4 assessed as compound recovery in anoxic conditions after 6 hrs by UPLC analysis. In kind it is physicochemical. Particulars: read-out: Stability. The procedure, abridged:
as §1

The test system of data set [5] is A-431. The data set is described as follows: Antitumor activity against human A431 cells xenografted in nude CD1 mouse assessed as tumor volume inhibition at 37 mg/kg, po administered qd 3 times per week for 2 weeks relative to control. Particulars: A-431, 336 h, read-out: TGI. In kind it is functional. In a few lines: (§2)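 A431 epidermoid carcinoma cells (5 × 10⁶) from in vitro culture were injected s.c. into the right flank of CD1 nude mice on day 0, with 8 mice per group. Dosing began on day 3, at tumors of about 50 mm³, on a qdx3/wx2w schedule. Vehicle was 10% DMSO, 9% HPBCD and 14.4% PEG1000 in water. Tumor diameters were measured twice weekly by caliper, and TVI% was taken versus the vehicle group (Mann–Whitney).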
(In xenograft studies the graft and the host belong to different species.)

The subject of data set [6] is Mus musculus. In words: Toxicity in nude CD1 mouse xenografted with human A431 cells assessed as body weight loss at 37 mg/kg, ip administered qd 3 times per week for 2 weeks. In kind it is organism-based, A-431. Set-up: dose 37 mg/kg, route intraperitoneal. Conditions: in vivo, 336 h. The procedure, abridged: (§3)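 CD1 nude mice bore s.c. A431 xenografts (5 × 10⁶ cells, right flank, 8 mice per group). Dosing started on day 3 on a qdx3/wx2w schedule, in vehicle of 10% DMSO, 9% HPBCD and 14.4% PEG1000 in water. Mice were weighed daily, and BWL% = 100 − (mean body weight day x / mean body weight day 1 × 100), with day 1 the first treatment day. The maximum BWL is reported.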

Data set [7] deals with A-431. In words: Antiproliferative activity against human A431 cells incubated for 24 hrs drug exposure measured after 48 hrs of recovery by sulforhodamine B assay. In kind it is functional, cell-based. In general terms: In SRB staining, fixed cells bind dye roughly in proportion to their protein.
The subject of data set [8] is A-431. The data set is described as follows: Antitumor activity against human A431 cells xenografted in nude CD1 mouse assessed as tumor volume inhibition at 37 mg/kg, ip administered qd 3 times per week for 2 weeks relative to control. In kind it is functional. Particulars: A-431, ip, 336 h, route intraperitoneal, read-out: TGI. The procedure, abridged:
as §2

The nature of data set [9]: Solubility in water. It is filed as physicochemical. Conditions: buffer.
Data set [10] in a line: Chemical stability in aqueous buffer containing 5% DMSO and 5% tween 80 at pH 1.2 assessed as compound recovery in anoxic conditions after 3 hrs by UPLC analysis. It is filed as physicochemical. Particulars: read-out: Stability. The procedure, abridged:
as §1

Data set [11] concerns Mus musculus. In words: Toxicity in nude CD1 mouse xenografted with human A431 cells assessed as body weight loss at 37 mg/kg, po administered qd 3 times per week for 2 weeks. It is filed as organism-based, A-431. Further details: dose 37 mg/kg, route oral. Conditions: in vivo, 336 h. In a few lines:
as §3

Data set [12] can be described thus: Chemical stability in aqueous buffer containing 5% DMSO and 5% tween 80 at pH 7.4 assessed as compound recovery in anoxic conditions after 24 hrs by UPLC analysis. In kind it is physicochemical. Conditions: read-out: Stability. The procedure, abridged: as §1
The subject of data set [13] is Plasma. In words: Prodrug conversion in mouse plasma assessed as drug concentration at 0.5 hrs. In kind it is ADME, cell-free. In a few lines: (§4)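 Prodrugs already shown stable at pH 1.2, 6.8 and 7.4 were incubated in murine plasma and sampled over time up to 6 h. A parallel incubation used murine plasma pretreated with the esterase inhibitor PMSF (phenylmethyl sulfonyl fluoride).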

Data set [14] concerns Plasma. The data set is described as follows: Prodrug conversion in mouse plasma assessed as drug concentration at 1 hr. In kind it is ADME, cell-free. In a few lines: as §4
Data set [15] deals with Mus musculus. In words: Toxicity in nude CD1 mouse xenografted with human A431 cells assessed as body weight loss at 40 mg/kg, ip administered qd 3 times per week for 2 weeks. It is filed as organism-based, A-431. Further details: dose 40 mg/kg, route intraperitoneal. Particulars: in vivo, 336 h. The procedure, abridged:
as §3

For data set [16], the system named is Plasma. In words: Prodrug conversion in mouse plasma assessed as drug concentration at 3 hrs. It is filed as ADME, cell-free. In a few lines:
as §4

The subject of data set [17] is Plasma. In words: Prodrug conversion in mouse plasma assessed as drug concentration at 6 hrs in presence of esterase inhibitor PMSF. It is filed as ADME, cell-free. In a few lines:
as §4

Data set [18] deals with Mus musculus. The data set is described as follows: Toxicity in nude CD1 mouse xenografted with human A431 cells assessed as body weight loss at 40 mg/kg, po administered qd 3 times per week for 2 weeks. In kind it is organism-based, A-431. Set-up: dose 40 mg/kg, route oral. Particulars: in vivo, 336 h. The procedure, abridged:
as §3

The test system of data set [19] is A-431. In words: Antitumor activity against human A431 cells xenografted in nude CD1 mouse assessed as tumor volume inhibition at 40 mg/kg, po administered qd 3 times per week for 2 weeks relative to control. It is filed as functional. Particulars: A-431, 336 h, read-out: TGI. The procedure, abridged:
as §2

In data set [20] the test system is A-431. In words: Antitumor activity against human A431 cells xenografted in nude CD1 mouse assessed as tumor volume inhibition at 40 mg/kg, ip administered qd 3 times per week for 2 weeks relative to control. In kind it is functional. Conditions: A-431, ip, 336 h, route intraperitoneal, read-out: TGI. The procedure, abridged: as §2
Data set [21] relates to Plasma. In words: Prodrug conversion in mouse plasma assessed as drug concentration at 6 hrs. It is filed as ADME, cell-free. The procedure, abridged:
as §4

For data set [22], the system named is Mus musculus. The data set is described as follows: Toxicity in nude CD1 mouse xenografted with human A431 cells assessed as body weight loss at 25 mg/kg, po administered qd 3 times per week for 2 weeks. Further details: dose 25 mg/kg, route oral. It is filed as organism-based, A-431. Conditions: in vivo, 336 h. In a few lines:
(§5)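 CD1 nude mice given s.c. right-flank NCI-H460 (3 × 10⁶) or A431 (5 × 10⁶) cells from culture on day 0; eight mice per group. Dosing began day 3 at ~50 mm³ tumors; vehicle 10% DMSO, 9% HPBCD, 14.4% PEG1000 in water. Diameters taken biweekly by caliper; mice weighed daily, maximum BWL% reported; Mann–Whitney versus vehicle.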

Data set [23] is described as follows: Toxicity in po dosed nude CD1 mouse xenografted with human A431 cells assessed as mortality administered qd 3 times per week for 2 weeks. It is filed as organism-based, A-431. Particulars: in vivo.
Data set [24] concerns NCI-H460. In words: Antitumor activity against human NCI-H460 cells xenografted in nude CD1 mouse assessed as tumor volume inhibition at 25 mg/kg, po administered qd 3 times per week for 2 weeks relative to control. It is filed as functional. Conditions: NCI-H460, 336 h, read-out: TGI. The procedure, abridged:
as §5

The subject of data set [25] is Mus musculus. The data set is described as follows: Toxicity in nude CD1 mouse xenografted with human NCI-H460 NSCLC cells assessed as body weight loss at 25 mg/kg, po administered qd 3 times per week for 2 weeks. In kind it is organism-based. Further details: dose 25 mg/kg, route oral. Particulars: in vivo, 336 h. The procedure, abridged:
as §5

Data set [26] has as its system Mus musculus. The data set is described as follows: Toxicity in nude CD1 mouse xenografted with human NCI-H460 NSCLC cells assessed as body weight loss at 13 mg/kg, iv administered qd 3 times per week for 2 weeks. It is filed as organism-based. Particulars: in vivo, 336 h. Set-up: dose 13 mg/kg, route intravenous. In a few lines: as §5
Data set [27] concerns A-431. In words: Antitumor activity against human A431 cells xenografted in nude CD1 mouse assessed as tumor volume inhibition at 25 mg/kg, po administered qd 3 times per week for 2 weeks relative to control. Particulars: A-431, 336 h, read-out: TGI. It is filed as functional. The procedure, abridged: as §5
Data set [28] deals with NCI-H460. The data set is described as follows: Antitumor activity against human NCI-H460 cells xenografted in nude CD1 mouse assessed as tumor volume inhibition at 13 mg/kg, iv administered qd 3 times per week for 2 weeks relative to control. In kind it is functional. Particulars: NCI-H460, 336 h, read-out: TGI. The procedure, abridged:
as §5

The nature of data set [29]: Toxicity in iv dosed nude CD1 mouse xenografted with human A431 cells assessed as mortality administered qd 3 times per week for 2 weeks. In kind it is organism-based, A-431. Particulars: in vivo.

Regarding `Cl.O=C(O)/C=C/c1ccc(-c2ccc(OC(=O)NCCN3CCOCC3)c(C34CC5CC(CC(C5)C3)C4)c2)cc1`, the results for the IC50 in the data set on NCI-H460 [1] and in the data set with A-431 [7] were 920 nM and 1400 nM, respectively. Also, the Stability entry in data set [2] was “Stable”. In addition, the results for the remaining at 24 h in data set [3] and in data set [12] were greater than 99% and 85%, respectively. Besides, the remaining at 6 h in [4] is greater than 99%. The inhibition in vivo at 37 mg/kg was 0% in the data set on A-431 [5] and 21% in the data set on A-431 [8]. Further, the Activity in the data set with Mus musculus [6] and with Mus musculus [11] was 0% in each case. Moreover, the solubility result in [9] is “Insoluble”. Moreover, the remaining at 3 h in [10] was greater than 99%.

As to `Cl.O=C(O)/C=C/c1ccc(-c2ccc(OC(=O)N3CCC(N4CCCCC4)CC3)c(C34CC5CC(CC(C5)C3)C4)c2)cc1`, the Drug metabolism with Plasma [13] was determined as 100%; in the data set on Plasma [14], 100%; in the data set on Plasma [16], 100%; in the data set on Plasma [17], 4.13%; in the data set with Plasma [21] it was 100%. Further, the IC50 with NCI-H460 [1] and in the data set with A-431 [7] was greater than 10000 nM in each case. Further, in data set [2], the Stability entry is on record as “Stable”. The Activity in the data set with Mus musculus [15] was 0%; in the data set on Mus musculus [18] it was 4%. For the same compound, the remaining at 24 h in [3] and in data set [12] was greater than 99% throughout. Moreover, the inhibition in vivo at 40 mg/kg in the data set on A-431 [19] came to 22%; in the data set with A-431 [20] it was 26%. Besides, in [9], the solubility entry is “Insoluble”. Further, the remaining at 3 h in data set [10] is greater than 99%.

With `O=C(O)/C=C/c1ccc(-c2ccc(O)c(C34CC5CC(CC(C5)C3)C4)c2)cc1` [ADAROTENE], the Activity was determined as 12% in the data set with Mus musculus [22], 9% in the data set on Mus musculus [25] and 8% with Mus musculus [26]. For the same compound, the IC50 with NCI-H460 [1] is 200 nM; with A-431 [7] it was 120 nM. Moreover, the Stability result in data set [2] is given as “Stable”. For the same compound, the MTD at 336 h in [23] came to 25 mg/kg; in [29], 13 mg/kg. Moreover, the inhibition in vivo at 25 mg/kg in the data set on NCI-H460 [24] was 34%; in the data set with A-431 [27] it was 36%. Also, the remaining at 24 h in data set [3] and in data set [12] was greater than 99% in each case. For the same compound, in the data set on NCI-H460 [28], the inhibition in vivo at 13 mg/kg turned out to be 37%. Moreover, the solubility result in [9] is on record as “Insoluble”. The remaining at 3 h in data set [10] was greater than 99%.

As usually defined, the IC50 is the point on the concentration scale where inhibition reaches its midpoint.
